Compound activity (PubChem)
Only some compounds are listed: those with a hit (about 4.7% of all), similar ones and a draw of the others.
RGS4 inh: inhibitors of human RGS4; P49798; HEK293 M3R/RGS4 inducible, Fluo-4 calcium flux; stronger effect = higher value; triggered by carbachol at its EC20; B-score at 10 µM; hit rate 0.45% among 310,000;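 active means B-score, a plate-corrected calcium signal, over three deviations above library mean, with baseline fluorescence within five deviations of library mean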;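 further: RGS4 expression induced by doxycycline in cells with stable M3 receptor; B-score is computed from the integrated fluorescence ratio over baseline after carbachol; higher B-score means a larger calcium signal and so more RGS4 inhibition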
Target sequence (P49798 whole entry, looked up): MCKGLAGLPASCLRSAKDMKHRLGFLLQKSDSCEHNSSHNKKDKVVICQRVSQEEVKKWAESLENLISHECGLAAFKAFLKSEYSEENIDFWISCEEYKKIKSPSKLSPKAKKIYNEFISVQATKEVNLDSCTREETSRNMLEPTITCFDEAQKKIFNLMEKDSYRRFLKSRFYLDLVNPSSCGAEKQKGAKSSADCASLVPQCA
RGS4 act: potentiators or activators of RGS4; HEK293 M3R/inducible RGS4, carbachol calcium flux Fluo4; stronger effect = lower value; B-score at 10 µM; hit rate 0.92% among 310,000; AID 463111;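 active means B-score of the integrated calcium signal more than 4 SD below the library mean, with starting fluorescence not abnormally high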;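 further: negative B-score means reduced calcium response which marks RGS4 activation or potentiation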
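Material: M3R-expressing HEK293 line, RGS4 induced by doxycycline | Schedule: Overnight RGS4 induction, 30 min dye load 37 °C, 20 min compound RT | Measured by: Fluo4 fluorescence kinetic imaging of calcium | Read-out: Integrated calcium ratio converted to B score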
MrgX1 agonist: activates human MrgX1 receptor signaling; hit rate 0.44% among 310,000; Q96LB2; MrgX1-HEK293 cells, Fluo-4 calcium fluorescence, agonist mode; stronger effect = higher value; B-score at 10 µM;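 active means calcium response B-score plate-corrected fluorescence ratio at least 3 library SD, with starting fluorescence B-score inside 5 SD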
Target sequence (Q96LB2 whole entry, looked up): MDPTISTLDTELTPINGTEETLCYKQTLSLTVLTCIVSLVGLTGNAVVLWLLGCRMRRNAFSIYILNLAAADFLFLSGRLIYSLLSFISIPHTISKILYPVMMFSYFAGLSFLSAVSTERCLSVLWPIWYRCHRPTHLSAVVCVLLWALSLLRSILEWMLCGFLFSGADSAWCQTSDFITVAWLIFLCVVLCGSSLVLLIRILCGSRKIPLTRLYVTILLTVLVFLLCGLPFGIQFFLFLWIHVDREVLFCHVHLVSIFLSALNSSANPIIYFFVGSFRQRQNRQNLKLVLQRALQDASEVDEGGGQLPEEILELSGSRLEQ
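Assay system: stable human MrgX1 HEK293 cell line. Quantity: 15,000 cells per well. Schedule: cells plated overnight, dye loaded 0.5 h 37 °C, 0.5 h room temperature. Detection: Fluo-4 NW calcium-flux fluorescence, kinetic read. Read-out basis: peak-minus-minimum fluorescence over baseline, converted to B scores. Control set: positive and negative control wells on each plate.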
MrgX1 antagonist: blocks BAM8-22 activation of human MrgX1 receptor; Q96LB2; MRGX1-HEK293 calcium flux, Fluo-4, BAM8-22 antagonism; stronger effect = lower value; B-score at 10 µM; hit rate 1.3% among 310,000; AID 588676;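 active means calcium-response B-score plate-corrected more than 3 library SD below zero, starting fluorescence within 5 deviations, no agonist response on first addition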;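 further: peak minus trough fluorescence over baseline after final BAM8-22 challenge near maximal dose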
MrgX1 allo act: allosterically activates human MrgX1 receptor signaling; Q96LB2; MrgX1-HEK293, Fluo-4 calcium flux, FDSS; stronger effect = higher value; B-score at 10 µM; hit rate 0.63% among 310,000;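 active means plate-corrected calcium response at least 3 library SD above typical, normal starting fluorescence, not activating the receptor alone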;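 further: compound read alongside a low EC10 to EC30 dose of BAM8-22 agonist; peak minus trough fluorescence over baseline measured at the second addition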
KCC2 mod: KCC2 (human) Cl- transport modulation; B-score of Tl+ flux slope (higher = more flux/activation; lower = inhibition) at 10 µM; Q9H2X9; hit rate 2.2% among 190,000; KCC2 cells, thallium flux FluoZin-2 fluorescence;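 active means thallium flux slope and its plate-corrected score both differing from the plate sample mean at a set confidence after two filtering rounds, in either direction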;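 further: slope of fluorescence scaled to starting intensity during 10 to 20 s after thallium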
MrgX1 ant reconf: human MrgX1 receptor antagonism, re-confirmation screen | shares compounds with MrgX1 antagonist | MrgX1-HEK293, BAM8-22 calcium flux, Fluo-4; stronger effect = lower value | remaining BAM8-22 calcium response % of control (stronger effect = lower value), % at 10 µM | hit rate 19% among 2,300;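 active means remaining agonist calcium response no higher than 100% minus 3 SD of agonist-only control wells, with starting fluorescence near control levels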;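 further: agonist BAM8-22 given at a near maximal EC90 to ECmax level; peak minus minimum fluorescence divided by baseline after agonist addition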
HEK293 Ca flux: activity in parental HEK293 cells lacking MrgX1; shares compounds with MrgX1 antagonist; Fluo-4 calcium fluorescence, FDSS; fluorescence ratio F(max-min)/F0 at 10 µM; hit rate 2% among 4,000; AID 624111;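 active means duplicate-averaged calcium fluorescence ratio at least three times the standard deviation of buffer wells, a nonspecific response in parental cells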
HEK293 Ca counter: counter-screen for MrgX1 allosteric activators: effect in parental HEK293 cells | parental HEK293 calcium flux, Fluo-4 fluorescence ratio; stronger effect = higher value | fluorescence ratio F(max-min)/F0 at 10 µM | shares compounds with MrgX1 antagonist | hit rate 0.4% among 4,000 | AID 624114;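 active means calcium fluorescence ratio, averaged over duplicates, at least 3 SD of the buffer-well ratio, meaning a nonspecific response in receptor-free cells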;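 further: untransfected parental HEK293 lacking MrgX1 used as counterscreen for MrgX1 allosteric activators; fluorescence change taken during the second addition on a kinetic imager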
HEK293 Ca cntr2: counter-screen for MrgX1 activators: effect in parental HEK293 cells; fluorescence ratio F(max-min)/F0 at 10 µM; shares compounds with MrgX1 antagonist; Fluo-4 calcium fluorescence (FDSS); stronger effect = higher value; hit rate 8.7% among 4,000;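 active means calcium fluorescence ratio at least three times the spread of buffer wells, meaning a non-specific response in parental cells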
An asterisk follows results filed as active; i = inactive; · = no result shown.

SMILES	RGS4 inh	RGS4 act	MrgX1 agonist	MrgX1 antagonist	MrgX1 allo act	KCC2 mod	MrgX1 ant reconf	HEK293 Ca flux	HEK293 Ca counter	HEK293 Ca cntr2
Clc1ccc(C(c2ccccc2)N2CCNCC2)cc1 (centres undefined)	i	i	i	-6.3*	i	-0.009	i	i	i	i
Cn1c(-c2ccccc2)c(C=O)c2ccccc21	i	i	i	i	i	-3.1	·	·	·	·
O=C(NCc1ccc2c(c1)OCO2)c1cccc(Cl)c1	i	i	i	-5.2*	i	0.94	i	i	i	i
CCOc1ccccc1N1CCN(C(=O)CCCN2C(=O)c3cccc4cccc(c34)C2=O)CC1	i	i	i	-5.5*	i	-2.2	i	i	i	i
O=C(NCCNC(=O)c1ccc(Cl)cc1Cl)c1cnccn1	i	i	i	i	i	·	·	·	·	·
CCc1ccc(NC(=O)c2ccc(NC3=NC4CS(=O)(=O)CC4S3)cc2)cc1 (centres undefined)	i	i	i	i	i	·	·	·	·	·
Cc1cccc(C(=O)OCC(=O)N2CCC(c3ccccc3)=N2)c1O	i	i	i	i	i	·	·	·	·	·
NC(=O)C1CCN(C(=O)NC2CC(=O)N(c3ccc4c(c3)OCCO4)C2)CC1 (centres undefined)	i	i	i	-6.9*	i	·	i	i	i	i
O=S(=O)(Cc1cc(NCc2ccccc2)nc(-c2ccccn2)n1)c1ccccc1	i	i	i	-5.7*	i	-0.85	86%*	i	i	i
O=C(NCc1cccs1)c1cc2ccccc2o1	i	i	i	-7.5*	i	0.17	i	i	i	i
O=S(=O)(NCCc1csc(-c2cccnc2)n1)c1ccc(Cl)s1	i	i	i	-4.9*	i	-0.51	79%*	i	i	i
CN1CCC(N(C)C(=O)/C(C#N)=C/c2ccccc2)CC1	i	i	i	i	i	·	·	·	·	·
Cc1cc2oc(=O)ccc2cc1[N+](=O)[O-]	i	i	i	i	i	·	·	·	·	·
COc1ccc(/C=N/n2c(N)nc3ccccc32)cc1OC	·	·	i	-8.6*	i	0.048	i	i	i	i
Cc1nc2ccccc2nc1SCC(=O)N1CCC(C)CC1	i	i	i	i	i	·	·	·	·	·
O=C(NC1CCCN(c2ccc(C(F)(F)F)cn2)C1)c1cc(Cl)ccc1F (centres undefined)	i	i	i	-6.6*	i	·	i	i	i	i
CC(Oc1ccccc1)C(=O)Nc1ccc(C(N)=O)cc1 (centres undefined)	i	i	i	i	i	·	·	·	·	·
Cn1c(=O)[nH]c(=O)c2c1nc(SCC(=O)O)n2CCCc1ccccc1	i	i	i	-6.9*	i	·	84%*	i	i	i
CC1CCN(C(=O)C2CCC(CNS(=O)(=O)c3cccc4cccnc34)CC2)CC1 (centres undefined)	i	i	i	-5.3*	i	·	i	i	i	i
O=C1CC(N2CCC(O)(c3ccc(Br)cc3)CC2)C(=O)N1c1ccc(Cl)cc1 (centres undefined)	i	i	i	-6.5*	i	-0.3	i	i	i	i
COC(=O)c1cccc(NC(=O)c2ccc3c(c2)C(=O)N(C(C)(C)C)C3=O)c1	i	i	i	-4.7*	i	·	i	i	i	i
COc1ccc(C(=O)NC2CC2)cc1OC1CCN(Cc2ccc(F)cc2F)CC1	i	i	i	-5.6*	i	·	i	i	i	i
CC1(C)CC(CC(=O)O)(c2ccc(F)cc2)CCO1 (centres undefined)	i	i	i	-6*	i	0.65	i	i	i	i
CC1(C)CC(=O)C(C=Nc2cccnc2)=C(O)C1	i	i	i	-4.6*	i	-0.8	i	i	i	i
Cc1csc(NC(=S)NC(=O)c2ccccc2)n1	i	i	i	i	i	·	·	·	·	·
SMILES	RGS4 inh	RGS4 act	MrgX1 agonist	MrgX1 antagonist	MrgX1 allo act	KCC2 mod	MrgX1 ant reconf	HEK293 Ca flux	HEK293 Ca counter	HEK293 Ca cntr2
COc1c(S(=O)(=O)N2CCN(C(=O)c3ccco3)CC2)ccc(Cl)c1Cl	i	i	i	i	i	·	·	·	·	·
Oc1ccc(/C=N/n2c(COc3ccccc3)n[nH]c2=S)c(O)c1	i	i	i	i	i	·	·	·	·	·
Cc1ccc2nc(-c3ccc(O)cc3)oc2c1	i	i	i	i	i	·	·	·	·	·
COC(=O)CN1C(=O)CC(C)(C)Sc2ccccc21	i	i	i	i	i	-0.013	·	·	·	·
Cc1ccc2nc3sc(C(=O)N4CCCc5ccccc54)c(N)c3cc2c1	i	i	i	-5.7*	i	·	i	0.58*	i	i
CCN(CC)c1ccc(NC(=O)c2ccc3c(c2)OCO3)cc1	i	i	i	i	i	·	·	·	·	·
CC1CCCC(C)N1C(=O)CSCc1ccc(Cl)cc1 (centres undefined)	i	i	i	-4.7*	i	-0.69	i	i	i	i
Cc1nc(NCc2ccccn2)c2c3c(sc2n1)CCCC3	i	i	i	-5.2*	i	-2.4	i	i	i	i
COc1ccc(OC)c(NC(=O)C23CC4CC(C2)CC(n2cnc(Br)n2)(C4)C3)c1	i	i	i	-5.2*	i	-0.65	i	i	i	i
O=C(O)c1ccc(CNCc2ccc(Cl)cc2Cl)cc1	i	i	i	-5*	i	-0.54	i	i	i	i
O=C(NNc1nc2ccccc2s1)Nc1ccccc1	i	i	i	i	i	1.4	·	·	·	·
Cc1ccc(C(=O)NC2CCCC2)cc1S(=O)(=O)N1CCCCC1	i	i	i	i	i	·	·	·	·	·
CC(Sc1nc(N)cc(=O)[nH]1)C(=O)Nc1sc2c(c1C#N)CCCC2 (centres undefined)	i	i	i	i	i	-0.98	·	·	·	·
CCOc1cc(C(=O)Nc2cc3c(cc2N2CCOCC2)n(C)c(=O)n3C)cc(OCC)c1OCC	i	i	i	i	i	·	·	·	·	·
